# Assay results taken from PMC10243129 (Proceedings of the National Academy of Sciences of the …, 2023).
# Legend:
# human MCM, CblA and ATR = biological target: T1, human MCM, CblA and ATR (Homo sapiens, UniProt P22033); assay: CblA-dependent cob; format: biochemical; settings: cob(II)alamin transfer MCM to ATR, anaerobic, 25 °C, 5 mM ADP or 0.5 mM M-CoA
# T1 sequence (P22033 33-750): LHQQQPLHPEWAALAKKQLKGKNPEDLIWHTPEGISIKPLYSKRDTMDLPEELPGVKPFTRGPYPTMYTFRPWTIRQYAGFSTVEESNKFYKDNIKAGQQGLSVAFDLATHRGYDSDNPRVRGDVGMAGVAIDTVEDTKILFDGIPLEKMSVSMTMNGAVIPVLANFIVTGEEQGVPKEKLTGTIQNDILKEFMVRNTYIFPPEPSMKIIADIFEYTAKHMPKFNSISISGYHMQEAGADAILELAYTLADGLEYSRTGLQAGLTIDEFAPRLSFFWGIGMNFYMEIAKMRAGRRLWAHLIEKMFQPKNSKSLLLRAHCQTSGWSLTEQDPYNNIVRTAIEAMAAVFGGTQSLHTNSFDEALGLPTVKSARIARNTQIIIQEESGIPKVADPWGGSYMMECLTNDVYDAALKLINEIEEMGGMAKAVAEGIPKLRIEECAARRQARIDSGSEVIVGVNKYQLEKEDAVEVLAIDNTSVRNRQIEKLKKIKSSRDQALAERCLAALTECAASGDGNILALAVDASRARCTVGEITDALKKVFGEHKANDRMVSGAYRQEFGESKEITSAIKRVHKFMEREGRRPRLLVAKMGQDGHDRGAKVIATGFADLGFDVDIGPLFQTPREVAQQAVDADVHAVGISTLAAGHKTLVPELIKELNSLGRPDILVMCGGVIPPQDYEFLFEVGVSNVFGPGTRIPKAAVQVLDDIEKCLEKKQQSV
# Outline: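 Recombinant human MCM, CblA and ATR expressed in E. coli. Metabolite (ADP or M-CoA) was added to the MCM solution. A464 was followed for 20 min; transfer extent came from Δε464 5.6 cm⁻¹ mM⁻¹, and kobs from a single-exponential fit.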
# human MCM•cob(II)alamin [1] = biological target: T2, human MCM•cob(II)alamin (Homo sapiens, UniProt P22033); assay: Metabolite binding to MCM•cob
# T2 sequence (P22033 33-750): T1 sequence (P22033 33-750)
# Outline: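 Cob(II)alamin was made by photolysis of 1.2 mM AdoCbl (stock) in anaerobic water and quantified with ε474 9.2 cm⁻¹ mM⁻¹. Work was done in an anaerobic chamber (<0.2 ppm O₂) with 40 µM cob(II)alamin and 20 µM MCM dimer in Buffer A at 20 °C. For the screen, metabolites were added at 5 mM and spectra recorded after 15 min. For Kd, metabolite was titrated, A460 read after 10 min, and data fitted to a quadratic binding equation.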
# human MCM = biological target: T3, human MCM (Homo sapiens, UniProt P22033); assay: Kinetics of human MCM•cob; format: biochemical; settings: absence of ligands, in air, 25 °C
# T3 sequence (P22033 33-750): T1 sequence (P22033 33-750)
# Outline: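 The MCM•cob(II)alamin sample (40 µM cob(II)alamin, 20 µM MCM dimer) was prepared in anaerobic Buffer A at pH 7.5. Oxidation was started by twofold dilution with aerobic buffer. H₂OCbl formation was followed as the rise in absorbance at 350 nm versus time, giving kobs.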
# [2] = biological target: T4, Mycobacterium tuberculosis MCM (Mycobacterium tuberculosis, UniProt P9WJK5); assay: Kinetics of M. tuberculosis MCM•cob; format: biochemical; settings: in air
# T4 sequence (P9WJK5 1-750): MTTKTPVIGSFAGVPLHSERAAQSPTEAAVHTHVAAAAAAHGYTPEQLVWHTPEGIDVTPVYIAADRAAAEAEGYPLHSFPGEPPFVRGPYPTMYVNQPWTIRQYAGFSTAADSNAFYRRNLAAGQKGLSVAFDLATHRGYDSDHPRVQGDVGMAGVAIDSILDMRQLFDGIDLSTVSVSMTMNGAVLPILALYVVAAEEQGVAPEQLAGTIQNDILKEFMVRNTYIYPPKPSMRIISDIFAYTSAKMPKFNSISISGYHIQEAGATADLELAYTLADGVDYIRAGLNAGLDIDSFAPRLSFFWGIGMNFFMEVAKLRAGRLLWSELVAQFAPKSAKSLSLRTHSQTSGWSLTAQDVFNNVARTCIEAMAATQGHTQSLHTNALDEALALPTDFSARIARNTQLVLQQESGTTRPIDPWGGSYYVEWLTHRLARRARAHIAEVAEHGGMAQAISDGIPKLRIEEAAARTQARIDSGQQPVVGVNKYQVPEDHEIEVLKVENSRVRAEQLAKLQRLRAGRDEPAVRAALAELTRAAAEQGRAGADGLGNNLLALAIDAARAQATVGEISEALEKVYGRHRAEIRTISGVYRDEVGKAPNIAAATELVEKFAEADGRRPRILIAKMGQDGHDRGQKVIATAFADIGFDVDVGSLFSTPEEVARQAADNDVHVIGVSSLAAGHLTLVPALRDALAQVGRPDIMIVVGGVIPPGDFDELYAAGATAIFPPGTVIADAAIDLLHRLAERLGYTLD
# T4 sequence (P9WJK7 1-615 partner): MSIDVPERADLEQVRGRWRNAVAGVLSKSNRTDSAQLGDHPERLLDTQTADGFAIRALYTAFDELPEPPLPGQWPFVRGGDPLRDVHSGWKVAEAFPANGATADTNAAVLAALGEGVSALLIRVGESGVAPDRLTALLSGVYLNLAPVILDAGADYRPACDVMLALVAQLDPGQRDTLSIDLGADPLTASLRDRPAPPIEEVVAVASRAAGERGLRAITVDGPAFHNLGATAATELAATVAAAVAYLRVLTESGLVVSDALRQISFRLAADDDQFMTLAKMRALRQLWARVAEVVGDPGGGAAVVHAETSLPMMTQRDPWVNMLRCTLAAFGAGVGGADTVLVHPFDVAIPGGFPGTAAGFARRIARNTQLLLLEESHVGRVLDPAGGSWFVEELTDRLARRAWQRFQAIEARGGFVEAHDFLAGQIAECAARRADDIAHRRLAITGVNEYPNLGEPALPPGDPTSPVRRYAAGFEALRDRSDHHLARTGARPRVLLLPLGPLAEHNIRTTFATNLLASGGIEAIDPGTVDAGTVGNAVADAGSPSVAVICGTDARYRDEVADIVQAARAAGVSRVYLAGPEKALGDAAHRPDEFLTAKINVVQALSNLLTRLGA
# human MCM•cob(II)alamin [3] = biological target: T2, human MCM•cob(II)alamin; assay: Stopped-flow spectroscopy of ADP/ATP binding to MCM•cob
# Outline: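 Anaerobic stopped-flow with diode-array detection was run at 25 °C. MCM•cob(II)alamin was preformed from 80 µM cob(II)alamin and 40 µM MCM dimer (stock) in Buffer A for 10 min, then rapidly mixed with 0.25–2.5 mM ADP or ATP. A460 traces were fitted to a single exponential for kobs. kon came from linear regression of kobs on metabolite concentration, and koff from titration Kd and kon.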
# ATR = settings: PPPi on ATR ternary product complex; ref [14]; cited from earlier work
# human ATR = biological target: T5, human ATR (Homo sapiens, UniProt Q96EY8); assay: ATP-triggered release of AdoCbl from ATR into solution; format: biochemical; settings: ATR•AdoCbl without PPPi, confirmed after separation with a 10 kDa cutoff filter
# T5 sequence (Q96EY8 33-250): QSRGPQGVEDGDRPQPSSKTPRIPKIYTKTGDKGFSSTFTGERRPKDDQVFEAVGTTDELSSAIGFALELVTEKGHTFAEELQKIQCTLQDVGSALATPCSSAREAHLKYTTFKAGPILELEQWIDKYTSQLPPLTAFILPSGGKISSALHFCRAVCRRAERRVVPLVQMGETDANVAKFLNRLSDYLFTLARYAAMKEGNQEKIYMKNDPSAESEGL
SMILES,"Rate of transfer (kobs) (human MCM, CblA and ATR) [min⁻¹]",Kd (human MCM•cob(II)alamin [1]) [µM],further results
"CC(C)(COP(=O)(O)OP(=O)(O)OC[C@H]1O[C@@H](n2cnc3c(N)ncnc32)[C@H](O)[C@@H]1OP(=O)(O)O)[C@@H](O)C(=O)NCCC(=O)NCCS [CoA, Coenzyme A]",0.92 ± 0.06,118 ± 13,
C/C1=C2/[N-][C@H]([C@H](CC(N)=O)[C@@]2(C)CCC(=O)NC[C@@H](C)OP(=O)([O-])O[C@H]2[C@@H](O)[C@@H](n3cnc4cc(C)c(C)cc43)O[C@@H]2CO)[C@]2(C)N=C(/C(C)=C3N=C(/C=C4N=C1[C@@H](CCC(N)=O)C\4(C)C)[C@@H](CCC(N)=O)[C@]\3(C)CC(N)=O)[C@@H](CCC(N)=O)[C@]2(C)CC(N)=O.[Co+2] [cob(II)alamin],,,kobs of oxidation of MCM-bound cob(II)alamin to H2OCbl (human MCM): 0.08 min⁻¹
"Nc1ncnc2c1ncn2[C@@H]1O[C@H](COP(=O)(O)OP(=O)(O)O)[C@@H](O)[C@H]1O [ADP, adenosine diphosphate]",0.24 ± 0.01,44 ± 4.2,Effect on oxidation of cob(II)alamin bound to M. tuberculosis MCM [2]: prevented; fold higher kon of ADP versus ATP (human MCM•cob(II)alamin [3]; ADP vs ATP): ~ 100 fold; rate of ADP binding relative to oxidation of cob(II)alamin on MCM (human MCM•cob(II)alamin [3]; assuming a cellular ADP concentration of 6 mM): ~ 600 fold
"O=P(O)(O)OP(=O)(O)OP(=O)(O)O [PPPi, sodium triphosphate pentabasic]",,,Kd (ATR): < 0.4 µM
"Nc1ncnc2c1ncn2[C@@H]1O[C@H](COP(=O)(O)OP(=O)(O)OP(=O)(O)O)[C@@H](O)[C@H]1O [ATP, adenosine triphosphate]",,30 ± 5,AdoCbl released from ATR into solution (human ATR): 40%
"C[C@H]1O[C@@H](n2cnc3c(N)ncnc32)[C@H](O)[C@@H]1O [5′-dAdo, 5′-deoxyadenosine]",,4.2 ± 2.1,
